Test results: ChEMBL document CHEMBL1126796, “2-(Alkylamino)nicotinic acid and analogs. Potent angiotensin II antagonists” (J Med Chem, 1993)
Blank lines part the entries; values can stand above or below the compound they belong to. The source made the active and inactive calls. The rule behind the calls is not given here.

How the values were obtained:
Rattus norvegicus [1] = assay: % decrease in blood pressure after 4 hours at a dose of 0.3 mg/kg in male rats by using Renal artery hypertensive model; type: functional
How it was run: (§1)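 Male Sprague-Dawley rats (300-350 g) were made hypertensive by renal artery ligation and used on day 6 or 7 after ligation. Arterial pressure was measured from an indwelling femoral artery catheter, with blood pressure and heart rate recorded on line. Read-out is % decrease in blood pressure at 4 h, ±SEM, with number of rats.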

[2] = Area under curve after oral dose of 0.1 mg//kg; type: ADME
How it was run: (§2)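 Male Sprague-Dawley-derived rats were dosed with compound in normal saline (1 mL/kg), by gavage or as a slow IV bolus into the jugular vein. Heparinized tail-vein blood was taken at 0.25-24 h, extracted liquid-liquid and assayed by reverse-phase HPLC. Cmax is the observed peak concentration and AUC is mean (SEM). F compares oral with IV AUC, corrected for dose and assuming dose proportionality.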

[3] = Area under curve after oral dose of 0.3 mg/kg; type: ADME, organism-based; parameters: dose 0.3 mg/kg, route oral; settings: in vivo; how it was run: as §2
[4] = Area under curve after oral dose of 1 mg/kg; type: ADME, organism-based; parameters: dose 1 mg/kg, route oral; settings: in vivo; how it was run: as §2
[5] = Area under curve after oral dose of 3 mg/kg; type: ADME, organism-based; parameters: dose 3 mg/kg, route oral; settings: in vivo; how it was run: as §2
[6] = Cmax value after oral dose of 0.1 mg//kg; type: ADME, organism-based; parameters: dose 0.1 mg//kg, route oral; settings: in vivo; how it was run: as §2
[7] = Cmax value after oral dose of 0.3 mg/kg; type: ADME, organism-based; parameters: dose 0.3 mg/kg, route oral; settings: in vivo; how it was run: as §2
[8] = Cmax value after oral dose of 1 mg/kg; type: ADME, organism-based; parameters: dose 1 mg/kg, route oral; settings: in vivo; how it was run: as §2
[9] = Cmax value after oral dose of 3 mg/kg; type: ADME, organism-based; parameters: dose 3 mg/kg, route oral; settings: in vivo; how it was run: as §2
[10] = Volume of distribution of central compartment (= dose+ plasma concentration at time zero) after intravenous dose of 0.3 mg/kg; type: ADME, organism-based; parameters: dose 0.3 mg/kg, route intravenous; settings: read-out: VI
How it was run: (§3)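 Jugular-vein slow iv bolus (normal saline, 1 mL/kg) in male Sprague-Dawley-derived rats. Plasma was sampled via the tail vein at 0.1–24 h and measured by reverse-phase HPLC after liquid-liquid extraction. Central volume was taken as dose divided by plasma concentration at time zero. Terminal-phase volume was derived from clearance and the plasma elimination rate constant.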

[11] = Volume of distribution of central compartment (= dose+ plasma concentration at time zero) after intravenous dose of 1 mg/kg; type: ADME, organism-based; parameters: dose 1 mg/kg, route intravenous; settings: read-out: VI; how it was run: as §3
[12] = Volume of distribution of central compartment (= dose+ plasma concentration at time zero) after intravenous dose of 3 mg/kg; type: ADME, organism-based; parameters: dose 3 mg/kg, route intravenous; settings: read-out: VI; how it was run: as §3
[13] = Volume of distribution of the terminal phase (= CLp+ plasma elimination rate constant) after intravenous dose of 0.3 mg/kg; type: ADME, organism-based; parameters: dose 0.3 mg/kg, route intravenous; settings: read-out: Vbeta; how it was run: as §3
[14] = Volume of distribution of the terminal phase (= CLp+ plasma elimination rate constant) after intravenous dose of 1 mg/kg; type: ADME, organism-based; parameters: dose 1 mg/kg, route intravenous; settings: read-out: Vbeta; how it was run: as §3
[15] = Volume of distribution of the terminal phase (= CLp+ plasma elimination rate constant) after intravenous dose of 3 mg/kg; type: ADME, organism-based; parameters: dose 3 mg/kg, route intravenous; settings: read-out: Vbeta; how it was run: as §3
[16] = Tmax value after oral dose of 0.1 mg//kg; type: ADME, organism-based; settings: in vivo
How it was run: (§4)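 Male Sprague-Dawley-derived rats. Compound was given in normal saline at 1 mL/kg, either as a slow iv bolus into the jugular vein or orally by gavage. Plasma underwent liquid-liquid extraction and reverse-phase HPLC. Terminal elimination half-life and time of observed peak concentration were taken from the profiles.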

[17] = Tmax value after oral dose of 0.3 mg/kg; type: ADME, organism-based; parameters: dose 0.3 mg/kg, route oral; settings: in vivo; how it was run: as §4
[18] = Tmax value after oral dose of 3 mg/kg; type: ADME, organism-based; parameters: dose 3 mg/kg, route oral; settings: in vivo; how it was run: as §4
[19] = Plasma clearance after intravenous dose of 0.3 mg/kg; type: ADME, organism-based; parameters: dose 0.3 mg/kg, route intravenous; settings: read-out: Clp
How it was run: (§5)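 Male Sprague-Dawley-derived rats received a slow iv bolus into the jugular vein of the compound in normal saline (1 mL/kg). Tail-vein heparinized blood was drawn from 0.1 to 24 h and assayed by reverse-phase HPLC after liquid-liquid extraction. Total plasma clearance was calculated as dose divided by AUC and reported as mean (SEM).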

[20] = Plasma clearance after intravenous dose of 1 mg/kg; type: ADME, organism-based; parameters: dose 1 mg/kg, route intravenous; settings: read-out: Clp; how it was run: as §5
[21] = Plasma clearance after intravenous dose of 3 mg/kg; type: ADME, organism-based; parameters: dose 3 mg/kg, route intravenous; settings: read-out: Clp; how it was run: as §5
[22] = Bioavailability after oral dose of 0.1 mg//kg; type: ADME, organism-based; settings: eutheria, in vivo; how it was run: as §2
[23] = Bioavailability after oral dose of 0.3 mg/kg; type: ADME, organism-based; settings: eutheria, in vivo; how it was run: as §2
[24] = Bioavailability after oral dose of 1 mg/kg; type: ADME, organism-based; settings: eutheria, in vivo; how it was run: as §2
[25] = Bioavailability after oral dose of 3 mg/kg; type: ADME, organism-based; settings: eutheria, in vivo; how it was run: as §2
[26] = Half-life period of compound after intravenous dose of 1 mg/kg; type: ADME, organism-based; parameters: dose 1 mg/kg, route intravenous; settings: in vivo; how it was run: as §4
[27] = Half-life period of compound after intravenous dose of 3 mg/kg; type: ADME, organism-based; parameters: dose 3 mg/kg, route intravenous; settings: in vivo; how it was run: as §4
[28] = Half-life period after oral dose of 0.1 mg//kg; type: ADME, organism-based; settings: in vivo; how it was run: as §2
[29] = Half-life period after oral dose of 0.3 mg/kg; type: ADME, organism-based; parameters: dose 0.3 mg/kg, route oral; settings: in vivo; how it was run: as §2
[30] = Half-life period after oral dose of 1 mg/kg; type: ADME, organism-based; parameters: dose 1 mg/kg, route oral; settings: in vivo; how it was run: as §2
[31] = Half-life period after oral dose of 3 mg/kg; type: ADME, organism-based; parameters: dose 3 mg/kg, route oral; settings: in vivo; how it was run: as §2
[32] = biological target: T1, Type-1 angiotensin II receptor A (Rattus norvegicus, UniProt P25095); assay: Binding affinity against angiotensin II receptor from rat liver
T1 sequence (P25095 whole entry): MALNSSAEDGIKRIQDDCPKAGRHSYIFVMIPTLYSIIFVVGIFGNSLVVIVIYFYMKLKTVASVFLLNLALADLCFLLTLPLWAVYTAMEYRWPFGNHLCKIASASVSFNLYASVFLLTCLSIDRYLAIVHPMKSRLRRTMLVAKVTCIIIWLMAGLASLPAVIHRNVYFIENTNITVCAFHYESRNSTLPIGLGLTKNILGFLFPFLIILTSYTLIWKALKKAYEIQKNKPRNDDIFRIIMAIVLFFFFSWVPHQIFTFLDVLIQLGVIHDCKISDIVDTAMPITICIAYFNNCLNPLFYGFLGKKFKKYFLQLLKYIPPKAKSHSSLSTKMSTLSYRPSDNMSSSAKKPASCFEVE
How it was run: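 Rat liver membranes were incubated with [125I]-saralasin to measure angiotensin II type 1 receptor binding. Nonspecific binding was defined with 1 µM angiotensin.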

Rattus norvegicus [33] = assay: % decrease in blood pressure after 24 hours at a dose of 0.1 mg/kg in male rats by using Furosemide-treated spontaneous hypertensive model; type: functional
How it was run: (§6)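 Male SHR, 20-24 weeks old, pretreated with furosemide 10 mg/kg sc at 22 and 4 h before the experiment; compound dosed orally. Arterial pressure was recorded from an indwelling femoral artery catheter with on-line blood pressure and heart rate analysis. Read-out is % fall in blood pressure at 4 h and at 24 h, ±SEM, with number of rats.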

Rattus norvegicus [34] = assay: % decrease in blood pressure after 24 hours at a dose of 1 mg/kg in male rats by using Furosemide-treated spontaneous hypertensive model; type: functional; how it was run: as §6
Rattus norvegicus [35] = assay: % decrease in blood pressure after 4 hours at a dose of 0.1 mg/kg in male rats by using Furosemide-treated spontaneous hypertensive model; type: functional; how it was run: as §6
Rattus norvegicus [36] = assay: % decrease in blood pressure after 4 hours at a dose of 1 mg/kg in male rats by using Furosemide-treated spontaneous hypertensive model; type: functional; how it was run: as §6
Rattus norvegicus [37] = assay: % decrease in blood pressure after 4 hours at a dose of 1 mg/kg in male rats by using Renal artery hypertensive model; type: functional; how it was run: as §1
Rattus norvegicus [38] = assay: % decrease in blood pressure after 4 hours in male rats at a dose of 0.01 mg/kg by using Renal artery hypertensive model; type: functional; how it was run: as §1
Rattus norvegicus [39] = assay: % decrease in blood pressure after 4 hours in male rats at a dose of 0.03 mg/kg by using Renal artery hypertensive model; type: functional; how it was run: as §1
Rattus norvegicus [40] = assay: % decrease in blood pressure after 4 hours in male rats at a dose of 0.3 mg/kg by using Renal artery hypertensive model; type: functional; how it was run: as §1
[41] = Half-life period of compound after intravenous dose of 0.3 mg/kg; type: ADME, organism-based; parameters: dose 0.3 mg/kg, route intravenous; settings: in vivo; how it was run: as §4
[42] = Tmax value after oral dose of 1 mg/kg; type: ADME, organism-based; parameters: dose 1 mg/kg, route oral; settings: in vivo; how it was run: as §4
Rattus norvegicus [43] = assay: % decrease in blood pressure after 4 hours at a dose of 0.3 mg/kg in male rats by using Renal artery hypertensive model; IA means inactive; type: functional, organism-based; parameters: dose 0.3 mg/kg; how it was run: as §1

SMILES: CCCN(Cc1ccc(-c2ccccc2-c2nn[nH]n2)cc1)c1ncccc1NS(=O)(=O)C(F)(F)F
Decrease in blood pressure (Rattus norvegicus [1]): 6%

AUC [2]: 8.21 µg/h/mL
AUC [3]: 24.44 µg/h/mL
AUC [4]: 28.87 µg/h/mL
AUC [5]: 90.15 µg/h/mL
Cmax [6]: 490 ng/mL
Cmax [7]: 1350 ng/mL
Cmax [8]: 2770 ng/mL
Cmax [9]: 9600 ng/mL
Vd [10]: 0.04 L/kg
Vd [11]: 0.04 L/kg
Vd [12]: 0.04 L/kg
Vd [13]: 0.17 L/kg
Vd [14]: 0.13 L/kg
Vd [15]: 0.12 L/kg
Tmax [16]: 1.3 h
Tmax [17]: 1.4 h
Tmax [18]: 54 min
clearance [19]: 0.07 mL/min
clearance [20]: 0.07 mL/min
clearance [21]: 0.07 mL/min
bioavailability [22]: 97.9%
bioavailability [23]: 97.2%
bioavailability [24]: 34.9%
bioavailability [25]: 36.3%
half-life [26]: 426 min
half-life [27]: 396 min
half-life [28]: ≤ 720 min
half-life [29]: > 720 min
half-life [30]: 414 min
half-life [31]: 342 min
Ki [32]: 0.61 nM
half-life [41]: 570 min
Tmax [42]: 54 min
SMILES: CCCN(Cc1ccc(-c2ccccc2-c2nnn[nH]2)cc1)c1ncccc1C(=O)O
Decrease in blood pressure (Rattus norvegicus [33]): 36%
Decrease in blood pressure (Rattus norvegicus [34]): 46%
Decrease in blood pressure (Rattus norvegicus [35]): 23%
Decrease in blood pressure (Rattus norvegicus [36]): 32%
Decrease in blood pressure (Rattus norvegicus [37]): 40%
Decrease in blood pressure (Rattus norvegicus [38]): 22%
Decrease in blood pressure (Rattus norvegicus [39]): 10%
Decrease in blood pressure (Rattus norvegicus [40]): 36%

SMILES: CCCN(Cc1ccc(-c2ccccc2-c2nn[nH]n2)cc1)c1ncccc1CO
Decrease in blood pressure (Rattus norvegicus [43]): inactive

SMILES: CCCN(Cc1ccc(-c2ccccc2-c2nn[nH]n2)cc1)c1nc(F)ccc1C(=O)O
Decrease in blood pressure (Rattus norvegicus [34]): 36%
Decrease in blood pressure (Rattus norvegicus [36]): 15%

SMILES: CCCN(Cc1ccc(-c2ccccc2-c2nn[nH]n2)cc1)c1nnccc1C(=O)O
Decrease in blood pressure (Rattus norvegicus [34]): 18%
Decrease in blood pressure (Rattus norvegicus [36]): 3%
